Results on four compounds are retold here after PMC10786778 (Diabetes Therapy, 2023).

“Also recorded” adds a separate entry of the source. Where two headings read alike, the source gives them in different places.

Data set [1] relates to QT interval. The following applies: cited from earlier work.
The test system of data set [2] is C-peptide. Kind of data set: Serum C-peptide level. It is filed as in vivo, human. Summed up: (§1)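 48 Chinese adults with T2DM, untreated with hypoglycemic agents for 3 months, randomized double-blind to placebo or 10, 25 or 50 mg oral tablets. Dosing was once every 2 weeks for 12 weeks (six doses), with 240.0 mL water, fasted on days 1 and 29. Values were measured by each site's standard procedure, compared with baseline or placebo, and summarized descriptively (mean, SD, median, range).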

For data set [3], the system named is fasting plasma glucose. In words: Fasting plasma glucose in T2DM patients. The data set is classed as in vivo, human. Summed up: as §1
The conditions of data set [4]: mass balance study; ref CTR20201559; cited from earlier work.
The test system of data set [5] is glycosylated albumin (GA). Kind of data set: Glycated albumin. The data set is classed as in vivo, human. An outline of the steps: as §1
For data set [6], the system named is QT interval. Kind of data set: Plasma concentration QT analysis of single dose in healthy subjects. It is filed as in vivo, human. The following applies: dose of 25 mg or less every two weeks.
Data set [7] is described as follows: Plasma pharmacokinetics of HSK7653 after first and last oral dose. The data set is classed as in vivo, human.
In data set [8] the test system is HbA1c. In words: HbA1c change in T2DM patients. It is filed as in vivo, human. An outline of the steps:
as §1

Data set [9] can be described thus: Safety and tolerability. The data set is classed as in vivo, human. An outline of the steps: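 Safety in 48 T2DM patients given placebo or 10/25/50 mg tablets orally every 2 weeks for 12 weeks, then 2 weeks of safety follow-up. Monitoring covered adverse events, physical examination, blood and urine routine, biochemistry, amylase and lipase, vital signs, 12-lead ECG and hypoglycemic events. ADR incidence was tabulated per dose group and graded by severity.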

The test system of data set [10] is glucagon. In words: Plasma glucagon level. The data set is classed as in vivo, human.
[11] abbreviates: day 85, 50 mg, among 11 subjects.

Turning to `N[C@@H](CC(=O)N1CCn2c(nnc2C(F)(F)F)C1)Cc1cc(F)c(F)cc1F` [sitagliptin], the “effect on QTc interval” value in data set [1] (clinical dose 100 mg) was “does not correlate with an increase in QTc interval”. The “effect on QT interval” value in data set [1] (super-therapeutic dose of 800 mg, clinical significance not significant) was “the QT interval is prolonged”.
Usually Tmax stands for the time from dosing to the highest level. As usually defined, the Cmax is the maximum level reached in the sampled fluid or tissue. The Vd/F is the apparent distribution volume after extravascular dosing. One may read the half-life as the time needed for the level to fall by half in the phase considered. `CS(=O)(=O)n1cc2c(n1)CN([C@@H]1C[C@H](N)[C@@H](c3cc(F)ccc3F)O[C@@H]1C(F)(F)F)C2` [HSK7653, (2R,3S,5R,6S)-2-(2,5-difluorophenyl)-5-[2-(methylsulfonyl)-2,6-dihydropyrrolo[3,4-c]pyrazol-5(4H)-yl]-6-(trifluoromethyl)-tetrahydro-2H-pyran-3-amine]: the “level of C-peptide with increasing treatment time” value in data set [2] (10 mg dose group) is “gradually increased to a similar level as the placebo group”. For the same compound, in [2] (25 and 50 mg dose groups), the “level of C-peptide compared with the placebo group” value was “no significant change”. Also, in [3] (day 43, 10 mg), the “fasting blood glucose lower than baseline by” value was found to be 0.7 mmol/L and the “mean fasting blood glucose” value came out at 9.2 mmol/L. Moreover, in data set [3] (day 43, 25 mg), the “fasting blood glucose lower than baseline by” value was 0.5 mmol/L and the “mean fasting blood glucose” value came to 8.1 mmol/L. In data set [3] (day 43, 50 mg), the “fasting blood glucose increased from baseline by” value was 0.8 mmol/L. Also, in data set [3] (day 85, 10 mg), the “fasting blood glucose decreased compared with the baseline by” value stood at 0.7 mmol/L and the “mean fasting blood glucose” value is 9.2 mmol/L. Also, in [3] (day 85, 25 mg), the “fasting blood glucose decreased compared with the baseline by” value was 0.2 mmol/L and the “mean fasting blood glucose” value came to 8.5 mmol/L. For the same compound, in data set [4], the fecal excretion is reported as 7.4%; the “hepatic metabolism, metabolites in feces” value was 5.7%; the “hepatic metabolism, metabolites in urine” value is 9.7%; the renal excretion is recorded as 68.1%. In data set [5] (day 43, 10 mg), the “GA level lower than the baseline by” value was determined as 2.3% and the “mean GA value” was found to be 21.2%. Also, in data set [5] (day 43, 25 mg), the “GA level lower than the baseline by” value amounted to 0.8% and the “mean GA value” was found to be 21.0%. Also, in data set [5] (day 43, 50 mg), the “GA level higher than the baseline by” value was 0.4% and the “mean GA value” was found to be 23.6%. The “mean GA value” in data set [5] (day 85, 10 mg) was determined as 20.0%. Moreover, the “mean GA value” in data set [5] (day 85, 25 mg) is on record as 20.5%. The “mean GA value” in [5] (day 85, 50 mg) is reported as 24.2%. Further, the “risk of prolongation of QT interval” value in data set [6] is “no significant risk of prolongation of QT interval”. In data set [7] (10–50 mg every two weeks), the accumulation in vivo entry is recorded as “not accumulated in vivo; also recorded: did not accumulated in body”, the “mean Rac_AUC” value is 1.0–1.1 and the “mean Rac_Cmax” value was 0.9–1.0. Also, the Tmax in data set [7] (human, plasma, oral, 10 mg, Tmax, median (min, max), multiple (last dose)) was determined as 1 h. The Cmax in [7] (human, plasma, oral, 25 mg, Cmax, mean ± SD (CV%), multiple (last dose)) came out at 411 ng/mL. For the same compound, in [7] (human, plasma, oral, 25 mg, Tmax, median (min, max), single (first dose)), the time to peak (Tmax) was found to be 2 h. In data set [7] (human, plasma, po), this compound gave a Vd/F of 61.1 to 81.9 L and a half-life of 64 to 87 h. Also, the Tmax in data set [7] (human, plasma, po, median Tmax, dose range 10–50 mg) lay within 1 to 3 h. Also, the “HbA1c, Mean ± SD” value in data set [8] (Day 43, 10 mg) was 7.7 ± 0.4. Further, the “HbA1c, Mean ± SD” value in data set [8] (Day 43, 25 mg) is given as 7.5 ± 0.6. Further, the “HbA1c, Mean ± SD” value in [8] (Day 43, 50 mg) is given as 8.3 ± 1.0. Moreover, the “HbA1c, Mean ± SD” value in data set [8] (Day 85, 10 mg) was 7.3 ± 0.3. For the same compound, the “HbA1c, Mean ± SD” value in data set [8] (Day 85, 25 mg) is listed as 7.4 ± 0.7. For the same compound, the “HbA1c, Mean ± SD” value in [8] (Day 85, 50 mg) stood at 8.4 ± 1.1. Moreover, in data set [8] (setting [11]), the “subjects with HbA1c decreased significantly” value is 5 subjects and the “subjects with HbA1c increased compared with baseline” value came out at 6 subjects. For the same compound, in [9] (10 mg dose group), the “incidence of ADR” value worked out at 33.3% and the “incidence of TEAEs” value amounted to 58.3%. In data set [9] (25 mg dose group), the “incidence of ADR” value was determined as 58.3% and the “incidence of TEAEs” value stood at 91.7%. In [9] (50 mg dose group), the “incidence of ADR” value is on record as 75.0% and the “incidence of TEAEs” value is given as 83.3%. The serious adverse events entry in data set [9] (10–50 mg once every two weeks) is on record as “no serious adverse events”. Besides, in [9] (HSK7653 dose group total), the “ADR incidence: anemia” value came to 5.6%, the “ADR incidence: decreased T wave amplitude of ECG” value amounted to 5.6%, the “ADR incidence: dizziness” value was found to be 2.8% and the “ADR incidence: dyspepsia” value came to 11.1%. Also, in data set [9] (HSK7653 dose group total), the “ADR incidence: electrocardiogram T wave abnormal” value stood at 8.3%, the “ADR incidence: hyperbilirubinemia” value was found to be 5.6%, the “ADR incidence: hyperlipidemia” value came to 8.3% and the “ADR incidence: hypertriglyceridemia” value stood at 11.1%. For the same compound, in data set [9] (HSK7653 dose group total), the “ADR incidence: increased blood bilirubin” value is given as 5.6%, the “ADR incidence: positive urine red blood cells” value turned out to be 5.6%, the “ADR incidence: upper respiratory tract infection” value turned out to be 5.6% and the “ADR incidence: urinary tract infection” value is recorded as 8.3%. Moreover, the “ADR incidence: white blood cells urine positive” value in data set [9] (HSK7653 dose group total) turned out to be 8.3%. Further, the “ADR incidence: prolonged QT interval of ECG” value in data set [9] (HSK7653 dose group total (4/36)) was 11.1%. In addition, the tolerability entry in data set [9] (doses of 10–50 mg, Chinese T2DM subjects) is “well tolerated and safe”. Besides, the “glucagon level with increasing treatment time” value in data set [10] (10 mg dose group, 90–180 min after meal) is “gradually decreased to below the level of the placebo group”. In addition, in data set [10] (25 and 50 mg dose groups, during treatment), the “glucagon level compared with the placebo group” value is reported as “lower than the placebo group during treatment”.
As for `CC#CCn1c(N2CCC[C@@H](N)C2)nc2c1c(=O)n(Cc1nc(C)c3ccccc3n1)c(=O)n2C` [linagliptin], the “effect on QTc interval” value in data set [1] (doses of 5 and 100 mg, compared with placebo) is “did not increase the QTc interval”.
On to `Cc1cc(N2CCN([C@@H]3CN[C@H](C(=O)N4CCSC4)C3)CC2)n(-c2ccccc2)n1` [Teneligliptin], for which the “effect on QT interval” value in data set [1] (only at 4 times the normal dose (160.0 mg/day)) was “significantly prolonged the QT interval”.
